For 23 compounds, EC50, CC50 and selectivity ratio results are on record in ChEMBL document CHEMBL3351741, “Fused heterocycles bearing bridgehead nitrogen as potent HIV-1 NNRTIs. Part 2: discovery of novel [1,2,4]Triazolo[1,5-a]pyrimidines using a structure-guided core-refining approach” (Eur J Med Chem, 2014).

The subject of data set [1] is Human immunodeficiency virus 1. Briefly: Antiviral activity against HIV-1 3B infected in human MT4 cells assessed as protection from viral cytopathicity after 5 days by MTT assay. In kind it is functional, organism-based. The following applies: Human immunodeficiency virus 1, 3B, MT4, 120 h. Summed up: (§1)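 MT-4 cells (6 × 10⁵ cells/ml) infected with HIV-1 IIIB or HIV-2 ROD stock at 100-300 CCID₅₀; compounds added as 10× stocks. After 5 days, viability read by MTT reduction at 540 and 690 nm, using median OD of two or three wells. EC₅₀ is the concentration giving 50% protection from viral cytopathicity.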
On the technique in general: Protection from cytopathic effect is a common read-out in antiviral testing.

Data set [2] has as its system Human immunodeficiency virus 1. The data set is described as follows: Antiviral activity against HIV-1 RES056 harboring RT K103N/Y181C double mutant infected in human MT4 cells assessed as protection from viral cytopathicity after 5 days by MTT assay. The data set is classed as functional, organism-based. The following applies: Human immunodeficiency virus 1, RES056, MT4, 120 h. Summed up:
(§2)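 MT-4 cells resuspended at 6 × 10⁵ cells/ml, infected with HIV-1 IIIB, RES056 or HIV-2 ROD at 100-300 CCID50, or mock-infected; test compounds added from 10× stocks. After 5 days, viability read by MTT at 540 and 690 nm, median OD of two or three wells. EC50 = 50% protection from cytopathicity; CC50 = 50% viability loss in mock-infected cells; SI = CC50/EC50.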

Data set [3] concerns Human immunodeficiency virus 2. Briefly: Antiviral activity against HIV-2 ROD infected in human MT4 cells assessed as protection from viral cytopathicity after 5 days by MTT assay. In kind it is functional, organism-based. The following applies: Human immunodeficiency virus 2, ISOLATE ROD, MT4, 120 h. In outline: as §1
Data set [4] can be described thus: Cytotoxicity against mock-infected human MT4 cells after 5 days by MTT assay. In kind it is cell-based. In outline:
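Mock-infected MT-4 cells (6 × 10⁵ cells/ml) received culture medium in place of virus and were exposed to compounds added as 10× stocks. After 5 days, viability was read by MTT at 540 and 690 nm, using median OD of two or three wells. CC₅₀ is the concentration cutting viability by 50%. '>' marks the highest concentration tested without cytotoxicity.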

Data set [5] in a line: Selectivity index, ratio of CC50 for mock-infected human MT4 cells to EC50 for HIV-1 3B infected in human MT4 cells. The data set is classed as toxicity, cell-based. To be noted: mock-infected and infected with HIV-1 3B, read-out: Ratio CC50/EC50. In outline:
as §2

Data set [6] is described as follows: Selectivity index, ratio of CC50 for mock-infected human MT4 cells to EC50 for HIV-1 RES056 harboring RT K103N/Y181C double mutant infected in human MT4 cells. The data set is classed as toxicity, cell-based. The following applies: read-out: Ratio CC50/EC50. Summed up: as §2
Data set [7] in a line: Selectivity index, ratio of CC50 for mock-infected human MT4 cells to EC50 for HIV-2 ROD infected in human MT4 cells. The data set is classed as toxicity, cell-based. To be noted: mock-infected and infected with HIV-2 ROD, read-out: Ratio CC50/EC50. Summed up:
as §2

Data set [8] relates to Human immunodeficiency virus 1. The data set is described as follows: Antiviral activity against HIV-1 harboring wild-type reverse transcriptase. In kind it is functional, organism-based.
The test system of data set [9] is Human immunodeficiency virus 1. The data set is described as follows: Antiviral activity against HIV-1 harboring RT Y181C mutant. In kind it is functional, organism-based.
The test system of data set [10] is Human immunodeficiency virus 1. Briefly: Antiviral activity against HIV-1 harboring RT Y188L mutant. In kind it is functional, organism-based.
Data set [11] concerns Human immunodeficiency virus 1. The data set is described as follows: Antiviral activity against HIV-1 harboring RT K103N/Y181C double mutant. The data set is classed as functional, organism-based.

Each structure is given as a SMILES string.

For `N#Cc1ccc(Nc2cc(Oc3c(Br)cc(Br)cc3Br)n3ncnc3n2)cc1`, the EC50 in data set [1] was 0.3 µM; in [2], > 47 µM; in [3], > 47 µM. Moreover, in data set [4], it took 47 µM to reach half-maximal cytotoxicity (CC50 at 120 h). In addition, the selectivity ratio in data set [5] was 142; in [6] it was < 1; in data set [7] it was < 1.

Turning to `N#Cc1ccc(Nc2cc(Oc3c(Cl)cccc3Cl)n3ncnc3n2)cc1`, the EC50 is 3.4 µM in data set [1], > 150 µM in data set [2] and > 150 µM in data set [3]. The compound further came in with a CC50 at 120 h in data set [4] of 150 µM. The selectivity ratio in data set [5] was 44; in [6], < 1; in [7], < 1.

For the compound `Cc1cc(C#N)cc(C)c1Oc1nc(Nc2ccc(C#N)cc2)nc2cc[nH]c12`, the EC50 in data set [8] came to 0.00025 µM; in data set [9] it was 0.0014 µM; in [10], 0.0011 µM; in data set [11] it was 0.0038 µM.

`N#Cc1ccc(Nc2cc(Oc3c(Cl)cc(Cl)cc3Cl)nc3ncnn23)cc1`: the EC50 in data set [1] was 0.3 µM; in data set [2] it was > 32 µM; in data set [3] it was > 32 µM. For the same compound, in data set [4], the CC50 at 120 h is 32 µM. In addition, the results for the selectivity ratio in data set [5], in data set [6] and in [7] were 109, < 1 and < 1, respectively.

Regarding `Cc1cc(C)c(Oc2cc(Nc3ccc(C#N)cc3)nc3ncnn23)c(C)c1`, the results for the 50% effective concentration (EC50) in data set [1], in data set [2] and in data set [3] were 0.05 µM, > 164 µM and > 164 µM, respectively. For the same compound, half-maximal cytotoxicity in data set [4] (CC50 at 120 h) was put at 164 µM. The selectivity ratio was 3200 in [5], < 1 in data set [6] and < 1 in [7].

Turning to `Cc1cc(C)c(Oc2cc(Nc3ccc(Cl)cc3)nc3ncnn23)c(C)c1`, the EC50 is 0.05 µM in data set [1], > 46 µM in data set [2] and > 46 µM in data set [3]. Moreover, the CC50 at 120 h in data set [4] is 46 µM. The selectivity ratio is 864 in data set [5], < 1 in data set [6] and < 1 in [7].

Take `Cc1cc(C)c(Oc2cc(Nc3ccc([N+](=O)[O-])cc3)nc3ncnn23)c(C)c1`: the concentration for a half-maximal effect (EC50) was 0.6 µM in data set [1], > 33 µM in data set [2] and > 33 µM in [3]. In data set [4], this compound registered a CC50 at 120 h of 33 µM. Further, the selectivity ratio was 57 in data set [5], < 1 in [6] and < 1 in data set [7].

In the case of `N#Cc1ccc(Nc2cc(Oc3c(F)cc(F)cc3F)nc3ncnn23)cc1`, the half-maximal effective concentration (EC50) in data set [1], in data set [2] and in data set [3] was > 174 µM in each case. It took 174 µM to reach half-maximal cytotoxicity in data set [4] (CC50 at 120 h). The selectivity ratio in data set [5], in [6] and in [7] was < 1 throughout.

Take `Cc1cc(Cl)cc(C)c1Oc1cc(Nc2ccc(C#N)cc2)nc2ncnn12`: the results for the EC50 in data set [1], in data set [2] and in data set [3] were 0.4 µM, > 104 µM and > 104 µM, respectively. For the same compound, it took 104 µM to reach half-maximal cytotoxicity in data set [4] (CC50 at 120 h). The selectivity ratio in data set [5] is 256; in [6], < 1; in data set [7], < 1.

Take `Cc1cccc(C)c1Oc1cc(Nc2ccc(C#N)cc2)nc2ncnn12`: the values for the EC50 in [1], in [2] and in data set [3] were 1.3 µM, > 233 µM and > 233 µM, respectively. The compound further showed a CC50 at 120 h in [4] of 233 µM. Besides, the figures for the selectivity ratio in [5], in data set [6] and in [7] were 182, < 1 and < 1, respectively.

In the case of `Cc1ccc(Nc2cc(Oc3c(C)cc(C)cc3C)n3ncnc3n2)cc1`, the results for the EC50 in [1], in data set [2] and in [3] were 0.07 µM, > 47 µM and > 47 µM, respectively. The cytotoxic concentration (CC50) at 120 h in [4] worked out at 47 µM. For the same compound, the selectivity ratio in data set [5] was 649; in data set [6], < 1; in [7], < 1.

Regarding `Cc1ccnc2c1NC(=O)c1cccnc1N2C1CC1` [NEVIRAPINE], the figures for the EC50 in data set [1] and in data set [2] were 0.15 µM and 2.9 µM, respectively. Besides, the cytotoxic concentration (CC50) at 120 h in data set [4] is > 15 µM. Further, the selectivity ratio is > 14 in data set [5] and > 5 in data set [6].

Consider `Cc1cc(C)c(Nc2cc(Nc3ccc(C#N)cc3)nc3ncnn23)c(C)c1`, for which the EC50 was 0.02 µM in data set [1], 7.6 µM in [2] and > 190 µM in [3]. In data set [4], this compound came in with a CC50 at 120 h of 190 µM. Also, the selectivity ratio in data set [5] is 8990; in data set [6], 25; in data set [7], < 1.

Regarding `N#Cc1ccc(Nc2cc(Oc3c(Cl)cc(Cl)cc3Cl)n3ncnc3n2)cc1`, the values for the concentration giving a half-maximal response (EC50) in data set [1], in [2] and in data set [3] were 0.6 µM, > 29 µM and > 29 µM, respectively. In data set [4], the CC50 at 120 h was 29 µM. Also, the selectivity ratio was 47 in [5], < 1 in [6] and < 1 in data set [7].

With `Cc1cccc(C)c1Nc1cc(Nc2ccc(C#N)cc2)nc2ncnn12`, the EC50 in data set [1] was 2.1 µM; in [2], > 272 µM; in [3], > 272 µM. This compound displayed a CC50 at 120 h in data set [4] of 272 µM. The selectivity ratio was 127 in data set [5], < 1 in data set [6] and < 1 in [7].

As to `COc1ccc(Nc2cc(Oc3c(C)cc(C)cc3C)n3ncnc3n2)cc1`, the EC50 in data set [1] was 0.2 µM; in [2] it was > 37 µM; in data set [3] it was > 37 µM. The CC50 at 120 h in data set [4] is 37 µM. The results for the selectivity ratio in [5], in [6] and in data set [7] were 165, < 1 and < 1, respectively.

In the case of `Cc1cccc(C)c1Oc1cc(Nc2ccc(C#N)cc2)n2ncnc2n1`, the EC50 is 1.5 µM in data set [1], > 253 µM in data set [2] and > 253 µM in [3]. In data set [4], the CC50 at 120 h turned out to be 253 µM. Moreover, the selectivity ratio in [5] is 170; in data set [6], < 1; in [7], < 1.

Take `Cc1cc(Br)c(Oc2cc(Nc3ccc(C#N)cc3)nc3ncnn23)c(Br)c1`: the EC50 in data set [1] was 0.05 µM; in [2], > 192 µM; in [3], > 192 µM. For the same compound, half-maximal cytotoxicity in [4] (CC50 at 120 h) was put at 192 µM. The selectivity ratio is 3620 in data set [5], < 1 in data set [6] and < 1 in data set [7].

Turning to `CC(C)Nc1cccnc1N1CCN(C(=O)c2cc3cc(NS(C)(=O)=O)ccc3[nH]2)CC1` [DELAVIRDINE], the EC50 in [1] is 0.07 µM; in data set [2], > 36 µM. Besides, the CC50 at 120 h in data set [4] is > 36 µM. Also, the selectivity ratio in data set [5] is > 494; in [6], 1.

As to `Cc1cc(Br)cc(C)c1Oc1cc(Nc2ccc(C#N)cc2)nc2ncnn12`, the EC50 in data set [1] is 0.23 µM; in data set [2] it was > 136 µM; in data set [3], > 136 µM. Besides, it took 136 µM to reach half-maximal cytotoxicity in [4] (CC50 at 120 h). For the same compound, the figures for the selectivity ratio in data set [5], in data set [6] and in [7] were 579, < 1 and < 1, respectively.

For the compound `Cc1cc(Br)cc(C)c1Oc1cc(Nc2ccc(C#N)cc2)n2ncnc2n1`, the concentration for a half-maximal effect (EC50) in data set [1] is 0.3 µM; in data set [2], > 128 µM; in data set [3], > 128 µM. In data set [4], the 50% cytotoxic concentration (CC50) at 120 h came to 128 µM. For the same compound, the selectivity ratio is 427 in data set [5], < 1 in [6] and < 1 in [7].

As for `Cc1cc(C#N)cc(C)c1Oc1nc(Nc2ccc(C#N)cc2)nc2[nH]ccc12`, the EC50 came out at 0.00016 µM in data set [8], 0.0045 µM in data set [9], 0.004 µM in [10] and 0.0078 µM in [11].

`Cc1cc(C)c(Oc2cc(Nc3ccc(C#N)cc3)n3ncnc3n2)c(C)c1`: the EC50 is 0.07 µM in data set [1], ≥ 50 µM in [2] and > 106 µM in [3]. The same compound registered a CC50 at 120 h in data set [4] of 106 µM. The selectivity ratio in data set [5] is 1450; in data set [6], ≤ 2; in [7], < 1.

One may read the EC50 as the concentration giving half of the maximal effect. Broadly, the CC50 is the concentration at which the toxic effect on the cells reaches its halfway point. The low end stands for harm at low concentration, the high end for better tolerance by the cells.
